Published values of several laboratories.
Each line is one published result; the experiments were not run side by side.
CHEK1: Serine/threonine-protein kinase Chk1 (CHEK1, Homo sapiens, UniProt O14757)
SLC6A3: Sodium-dependent dopamine transporter (SLC6A3, Homo sapiens, UniProt Q01959)
SLC2A1: Solute carrier family 2, facilitated glucose transporter member 1 (SLC2A1, Homo sapiens, UniProt P11166)
PRMT1: Protein arginine N-methyltransferase 1 (PRMT1, Homo sapiens, UniProt Q99873)
HDAC5: Histone deacetylase 5 (HDAC5, Homo sapiens, UniProt Q9UQL6)
PANK3: Pantothenate kinase 3 (PANK3, Homo sapiens, UniProt Q9H999)
PTPN22: Tyrosine-protein phosphatase non-receptor type 22 (PTPN22, Homo sapiens, UniProt Q9Y2R2)
TLR8: Toll-like receptor 8 (TLR8, Homo sapiens, UniProt Q9NR97)
Nuclear receptor ROR-gamma: Nuclear receptor ROR-gamma (Mus musculus, UniProt P51450)

SMILES	target	test	setting	IC50 [nM]
COc1cc(-c2ccc3c(c2)Nc2ccc(N)cc2NC3=O)ccc1[N+](=O)[O-]	CHEK1	enzyme activity, inhibitor	–	16.6
CCn1ncc2c1-c1cnc(N)c(c1)O[C@H](C)c1cc(F)ccc1-c1nn(C)nc1C2	Leukocyte tyrosine kinase receptor (LTK, Homo sapiens, UniProt P29376)	enzyme activity, inhibitor, radiometric	–	5.8
Clc1ccc(C(c2ccccc2)c2nnnn2CCCCN2CCN(CCCc3ccccc3)CC2)cc1 (stereo not drawn)	SLC6A3	transporter uptake, inhibitor	–	415
C/C(=N\O)c1ccc(-c2ccc(O)c(Cl)c2)c(Cl)c1O	SLC2A1	transporter uptake, inhibitor, radiometric	–	7000
CC(C)n1nnc(-c2cc(O)cc(Nc3ncnn4ccc(CN5CCC(N)CC5)c34)c2)n1	AP2-associated protein kinase 1 (AAK1, Homo sapiens, UniProt Q2M2I8)	enzyme activity, inhibitor	–	0.2
COc1cc(-c2ccc3c(c2)Nc2ccc(CC(=O)NC(CO)c4ccccc4)cc2NC3=O)ccc1[N+](=O)[O-] (stereo not drawn)	CHEK1	enzyme activity, inhibitor	–	26.9
N=C(NCCCSC[C@H]1O[C@@H](n2cnc3c(NCCCc4ccccc4)ncnc32)[C@H](O)[C@@H]1O)NC1CCC1	PRMT1	enzyme activity, inhibitor, fluorescence	–	249
COc1cccc(CN(C(=O)CC(C)(C)C)[C@H]2C[C@@H](C(=O)N3CCNCC3)N(Cc3ccc4c(c3)OCO4)C2)c1	Protein smoothened (SMO, Homo sapiens, UniProt Q99835)	reporter gene, inhibitor, luciferase	–	1500
CCOc1ccc2c(-c3cc(C)nc(Nc4cc(OC)cc(C(F)(F)F)c4)n3)cnn2n1	Dual specificity protein kinase CLK4 (CLK4, Homo sapiens, UniProt Q9HAZ1)	enzyme activity, inhibitor	–	> 10000
Clc1ccc(C(c2ccc(Cl)cc2)c2nnnn2CCCCN2CCC(Cc3ccccc3)CC2)cc1	SLC6A3	transporter uptake, inhibitor	–	172
OC[C@H]1O[C@@H](n2cnc3c(NCCCc4ccccc4)ncnc32)[C@H](O)[C@@H]1O	PRMT1	enzyme activity, inhibitor, fluorescence	–	> 100000
CCCC[C@H](NC(=O)C1CN(C)C1)c1ncc(-c2cc3ccccc3nc2OC)[nH]1	HDAC5	enzyme activity, inhibitor	–	> 30000
O=C(O)C1=CCCN(CCON=C(c2ccccc2)c2ccccc2)C1	Sodium- and chloride-dependent GABA transporter 1 (Slc6a1, Rattus norvegicus, UniProt P23978)	ligand displacement, radioligand	–	210
COc1cc(-c2ccc(-c3[nH]nc4c3Cc3cc(CNC5CCC(O)CC5)ccc3-4)cc2)ccc1O (stereo not drawn)	CHEK1	enzyme activity, inhibitor	–	59.4
CN(CCOc1ccc(CC2SC(=O)NC2=O)cc1)c1ccccn1 (stereo not drawn)	PANK3	enzyme activity, inhibitor, ATP luminescence	–	1700
COC(=O)Cc1ccc2c(c1)NC(=O)c1cc(C)c(-c3cccc(NC(C)=O)c3)cc1N2	CHEK1	enzyme activity, inhibitor	–	> 10000
S=C(SSC(=S)N1CCOCC1)N1CCOCC1	PTPN22	enzyme activity, inhibitor, fluorescence	pH 6.5	23000
c1ccc(CCC2CCN(CCCCn3nnnc3C(c3ccccc3)c3ccccc3)CC2)cc1	SLC6A3	transporter uptake, inhibitor	–	383
Cc1cc(-c2ccnc3cc(Cl)ccc23)ccc1O	TLR8	reporter gene, antagonist	–	1
Cc1ccc(NC(=O)c2ccc(C)c(C(F)(F)F)c2)cc1C#Cc1nn(C2CCC(O)CC2)c2ncnc(N)c12 (stereo not drawn)	Fibroblast growth factor receptor 2 (FGFR2, Homo sapiens, UniProt P21802)	enzyme activity, inhibitor, radiometric	–	40
Cc1cnc(-c2ccc(-c3ccc(NC(=O)Nc4c(F)cc(F)cc4F)cc3F)c3c2C(=O)NC3)[nH]1	Discoidin domain-containing receptor 2 (DDR2, Homo sapiens, UniProt Q16832)	enzyme activity, inhibitor	–	1
COC(=O)Cc1ccc2c(c1)NC(=O)c1ccc(-c3cn(C)cn3)cc1N2	CHEK1	enzyme activity, inhibitor	–	7810
COCCNC(=O)Nc1ccc2nc(-c3cccs3)c(-c3cccs3)nc2c1	Acetyl-coenzyme A synthetase, cytoplasmic (ACSS2, Homo sapiens, UniProt Q9NR19)	enzyme activity, inhibitor, absorbance	–	~600

SMILES	target	test	setting	IC50 [nM]
CC/C=C\C/C=C\C/C=C\C/C=C\C/C=C\CCCC(=O)O	DNA topoisomerase 1 (TOP1, Homo sapiens, UniProt P11387)	enzyme activity, inhibitor	–	20000
C/C(=N\O)c1ccc(-c2cccc(O)c2)c(Cl)c1O	SLC2A1	transporter uptake, inhibitor, radiometric	–	15700
N=C(N)c1ccc(-c2ccc(-c3ccc(C(=N)N)nc3)o2)cc1	PRMT1	enzyme activity, inhibitor	–	9500
COc1cc(-c2ccc3c(c2)Nc2ncccc2NC3=O)ccc1[N+](=O)[O-]	CHEK1	enzyme activity, inhibitor	–	> 10000
Clc1ccc(C(c2ccccc2)c2nnnn2CCCCN2CCC(Cc3ccc(Cl)c(Cl)c3)CC2)cc1 (stereo not drawn)	SLC6A3	transporter uptake, inhibitor	–	550
CCN(CC)C(=O)CC(c1ccc2c(c1)OCO2)c1c(O)cc(OC)cc1OC (stereo not drawn)	Nuclear receptor ROR-gamma	reporter gene	–	> 50000
Clc1ccc(C(c2ccccc2)c2nnnn2CCCCN2CCN(CC=Cc3ccccc3)CC2)cc1 (stereo not drawn)	SLC6A3	transporter uptake, inhibitor	–	412
CC(C)(C)OC(=O)NCCCCOc1ccc(Cl)cc1NC(=O)Nc1cnc(C#N)cn1	CHEK1	enzyme activity, inhibitor	–	8370
COc1ccc(-c2nsc(NC(=O)[C@@H]3C[C@H]3C)c2C)cc1	Metabotropic glutamate receptor 5 (GRM5, Homo sapiens, UniProt P41594)	calcium signal, antagonist	–	118
Fc1ccc(C(c2ccc(F)cc2)c2nnnn2CCCCN2CCC(c3ccccc3)CC2)cc1	SLC6A3	transporter uptake, inhibitor	–	55.7
N=C(NCCCSC[C@H]1O[C@@H](n2cnc3c(NCCCc4ccccc4)ncnc32)[C@H](O)[C@@H]1O)Nc1ccccc1	PRMT1	enzyme activity, inhibitor, fluorescence	–	355
Nc1ccc(-c2ccncc2)cc1NC(=O)N1CCCC1	HDAC5	enzyme activity, inhibitor	–	> 33300
CC(C)C1=CC[C@H]2C(=C1)CC[C@@H]1[C@]2(C)CCC[C@@]1(C)C(=O)O	ATP-citrate synthase (ACLY, Homo sapiens, UniProt P53396)	enzyme activity, inhibitor	–	> 20000
CC(C)N(C(=S)SSC(=S)N(C(C)C)C(C)C)C(C)C	PTPN22	enzyme activity, inhibitor, fluorescence	pH 6.5	7000
CO[C@H]1O[C@H](COS(=O)(=O)O)[C@@H](O[C@@H]2O[C@@H](C(=O)O)[C@@H](O[C@H]3O[C@H](COS(=O)(=O)O)[C@@H](O[C@@H]4O[C@H](C(=O)O)[C@@H](O[C@H]5O[C@H](COS(=O)(=O)O)[C@@H](O)[C@H](O)[C@H]5NS(=O)(=O)O)[C@H](O)[C@H]4O)[C@H](OS(=O)(=O)O)[C@H]3NS(=O)(=O)O)[C@H](O)[C@H]2OS(=O)(=O)O)[C@H](O)[C@H]1NS(=O)(=O)O	Coagulation factor XI (F11, Homo sapiens, UniProt P03951)	enzyme activity, inhibitor, absorbance	pH 7.4	> 360000
CC(=O)SCCNC(=O)CCNC(=O)[C@H](O)C(C)(C)COP(=O)(O)OP(=O)(O)OC[C@H]1O[C@@H](n2cnc3c(N)ncnc32)[C@H](O)[C@@H]1OP(=O)(O)O	PANK3	enzyme activity, inhibitor	–	170
COc1cc(O)c(C(CC(=O)N2CCCC2)c2ccc3c(c2)OCO3)c(OC)c1 (stereo not drawn)	Nuclear receptor ROR-gamma	reporter gene	–	> 50000
O=C(O)c1cnn2c(-c3cccc(C(F)(F)F)c3)ccnc12	TLR8	reporter gene	–	> 20000
c1ccc(CCC2CCN(CCCn3nnnc3C(c3ccccc3)c3ccccc3)CC2)cc1	SLC6A3	transporter uptake, inhibitor	–	726
OCc1ccc(-c2ccc(-c3[nH]nc4c3Cc3cc(O)ccc3-4)cc2)cc1	CHEK1	enzyme activity, inhibitor	–	> 10000
Clc1ccc(CC2CCN(CCCCn3nnnc3C(c3ccccc3)c3ccccc3)CC2)cc1Cl	SLC6A3	transporter uptake, inhibitor	–	488
CSc1ccc(/C=C2/C(C)=C(CC(=O)O)c3cc(F)ccc32)cc1	Dual specificity calcium/calmodulin-dependent 3',5'-cyclic nucleotide phosphodiesterase 1C (PDE1C, Homo sapiens, UniProt Q14123)	enzyme activity, inhibitor	–	> 100000
